Measurements taken from ChEMBL document CHEMBL1122046, “Quaternary heterocyclylamino beta-lactams: a generic alternative to the classical acylamino side chain” (1982).
In brackets after ≈: the same amount, converted by molar mass.

Legend:
Serratia marcescens [1] = test: Inhibition zone diameter against aerobic organism Serratia marcescenes strain 2855
Staphylococcus aureus [2] = test: Inhibition zone diameter against aerobic organism Staphylococcus aureus strain 2314
Salmonella [3] = test: Inhibition zone diameter against aerobic organism Salmonella strain 826
Klebsiella = test: Inhibition zone diameter against aerobic organism Klebsiella species strain 2921
Pseudomonas aeruginosa [4] = test: Inhibition zone diameter against aerobic organism Pseudomonas aeruginosa strain 3350
Morganella morganii [5] = test: Disk zone diameter (25 ug/disk) against aerobic organism Morganella morganii strain 2834
Streptococcus pyogenes [6] = test: Inhibition zone diameter against aerobic organism Streptococcus pyogenes strain 2874
Shigella sp. = test: (§1) Minimum inhibitory concentration against aerobic organism Shigella species strain 2880; format: functional
Summary of the method: (§2)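 Agar-dilution MIC in µg/mL against aerobic bacterial strains on tryptocase soy agar, with inoculum applied as spots. Most series used 10^5 cfu per spot, and a later series used 10^4 cfu per spot. In some tables, footnoted strains were instead tested on Mueller-Hinton or nutrient agar. β-Lactamase-producing strains are flagged.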

Enterobacter cloacae [7] = test: Minimum inhibitory concentration against aerobic organism Enterobacter cloacae 2646; format: functional
Summary of the method: as §2

Enterococcus faecalis [8] = test: Minimum inhibitory concentration against aerobic organisms Streptococcus faecalis strain 2864; format: functional
Summary of the method: as §2

Streptococcus pyogenes [9] = test: Minimum inhibitory concentration against aerobic organism Streptococcus pyogenes strain 3124; format: functional
Summary of the method: as §2

[10] = Minimum inhibitory concentration against aerobic organism Salmonella schottmuelleri 2837; format: functional
Summary of the method: as §2

Staphylococcus aureus [11] = test: Minimum inhibitory concentration against aerobic organism Staphylococcus aureus strain 2868; format: functional; details: Staphylococcus aureus; read-out: MIC
Summary of the method: as §2

Klebsiella pneumoniae [12] = test: Minimum inhibitory concentration against aerobic organism Klebsiella pneumoniae strain 2882; format: functional; details: Klebsiella pneumoniae; read-out: MIC
Summary of the method: as §2

Escherichia coli = test: MIC against aerobic organism Escherichia coli strain 2891; format: functional; details: Escherichia coli; read-out: MIC
Summary of the method: as §2

Enterobacter cloacae [13] = test: Minimum inhibitory concentration against aerobic organism Enterobacter cloacae strain 2646; format: functional; details: Enterobacter cloacae; read-out: MIC
Summary of the method: as §2

Klebsiella pneumoniae [14] = test: Minimum inhibitory concentration against aerobic organism Klebsiella pneumoniae strain 4005; format: functional
Summary of the method: as §2

Proteus vulgaris = test: Minimum inhibitory concentration against aerobic organism Proteus vulgaris strain 2829; format: functional; details: Proteus vulgaris; read-out: MIC
Summary of the method: as §2

Staphylococcus aureus [15] = test: Minimum inhibitory concentration against aerobic organism Staphylococcus aureus strain 2865; format: functional
Summary of the method: as §2

Morganella morganii [16] = test: Minimum inhibitory concentration against aerobic organism Morganella morganii strain 2833; format: functional; details: Morganella morganii; read-out: MIC
Summary of the method: as §2

Salmonella [17] = test: Minimum inhibitory concentration against aerobic organism Salmonella strain 3860
Proteus mirabilis = test: Minimum inhibitory concentration against aerobic organism Proteus mirabilis strain 2830; format: functional; details: Proteus mirabilis; read-out: MIC
Summary of the method: as §2

Pseudomonas aeruginosa [18] = test: Minimum inhibitory concentration against aerobic organism Pseudomonas aeruginosa strain 2835; format: functional
Summary of the method: as §2

Klebsiella aerogenes [19] = test: Minimum inhibitory concentration against aerobic organism Enterobacter aerogenes strain 2828; format: functional
Summary of the method: as §2

Enterococcus faecalis [20] = test: Minimum inhibitory concentration against aerobic organism Streptococcus faecalis strain 2864; format: functional
Summary of the method: as §2

Shigella = test: as §1; format: functional; details: Shigella; read-out: MIC
Summary of the method: as §2

[21] = Minimum inhibitory concentration against aerobic organism Salmonella schottmuelleri strain 2837; format: functional; details: Salmonella; read-out: MIC
Summary of the method: as §2

Enterococcus faecalis [22] = test: Minimum inhibitory concentration against aerobic organism Streptococcus faecalis strain 2864
Salmonella [23] = test: Minimum inhibitory concentration against aerobic organism Salmonella strain 3860; format: functional
Summary of the method: as §2

Staphylococcus aureus [24] = test: Inhibition zone diameter against aerobic organism Staphylococcus aureus strain 2314; remark: listed apart in the source
Serratia marcescens [25] = test: Minimum inhibitory concentration against aerobic organism Serratia marcescens strain 2852; format: functional; details: Serratia marcescens; read-out: MIC
Summary of the method: as §2

Klebsiella aerogenes [26] = test: Minimum inhibitory concentration against aerobic organism Enterobacter aerogenes strain 2906; format: functional; details: Klebsiella aerogenes; read-out: MIC
Summary of the method: as §2

Morganella morganii [27] = test: Minimum inhibitory concentration against aerobic organism Morganella morganii strain 2833
[28] = Streptococcus pyogenes, read-out: MIC

Structure (SMILES)	zone diameter (Serratia marcescens [1])	zone diameter (Salmonella [3])	zone diameter (Klebsiella)	zone diameter (Pseudomonas aeruginosa [4])	zone diameter (Morganella morganii [5])	zone diameter (Streptococcus pyogenes [6])	MIC (Streptococcus pyogenes [9]; [28])	MIC (Staphylococcus aureus [11])	MIC (Klebsiella pneumoniae [12])	MIC (Escherichia coli)	MIC (Enterobacter cloacae [13])	MIC (Proteus vulgaris)	MIC (Proteus mirabilis)	MIC (Pseudomonas aeruginosa [18])	MIC [21]	other results
CC(O)[C@H]1C(=O)N2C(C(=O)[O-])=C(SCCNc3cc[n+](C)cc3)C[C@H]12 (stereo partly specified)	26.5 mm	28 mm	27 mm	24.5 mm	26 mm	37.5 mm	–	–	–	–	–	–	–	–	–	zone diameter (Staphylococcus aureus [2]): 42 mm
CC1(C)S[C@@H]2[C@H](NC(=O)Cc3ccccc3)C(=O)N2[C@H]1C(=O)O [PENICILLIN G]	–	–	–	–	–	–	< 0.39 µg/mL	12.5 µg/mL (≈ 37.4 µM)	25 µg/mL (≈ 74.8 µM)	> 100 µg/mL	–	–	–	–	–	MIC (Shigella sp.): 6.25 µg/mL (≈ 18.7 µM); MIC (Enterobacter cloacae [7]): > 100 µg/mL; MIC (Enterococcus faecalis [8]): 1.56 µg/mL (≈ 4.67 µM); MIC [10]: 3.12 µg/mL (≈ 9.33 µM)
Cc1nnc(SCC2=C(C(=O)[O-])N3C(=O)[C@@H](Nc4cc[n+](Cc5ccccc5)cc4)[C@H]3SC2)s1	–	–	–	–	–	–	–	2 µg/mL (≈ 3.91 µM)	–	< 0.06 µg/mL	0.125 µg/mL (≈ 0.244 µM)	0.25 µg/mL (≈ 0.489 µM)	128 µg/mL (≈ 250 µM)	> 128 µg/mL	–	MIC (Klebsiella pneumoniae [14]): 16 µg/mL (≈ 31.3 µM); MIC (Staphylococcus aureus [15]): 0.25 µg/mL (≈ 0.489 µM); MIC (Morganella morganii [16]): 128 µg/mL (≈ 250 µM); MIC (Salmonella [17]): 0.125 µg/mL (≈ 0.244 µM); MIC (Klebsiella aerogenes [19]): 16 µg/mL (≈ 31.3 µM); MIC (Enterococcus faecalis [20]): 64 µg/mL (≈ 125 µM)
C[n+]1ccc(NC2C(=O)N3C2SC(C)(C)[C@@H]3C(=O)[O-])cc1 (stereo partly specified)	–	–	–	–	–	–	1.56 µg/mL (≈ 5.08 µM)	> 100 µg/mL	100 µg/mL (≈ 325 µM)	50 µg/mL (≈ 163 µM)	> 100 µg/mL	–	–	–	0.78 µg/mL (≈ 2.54 µM)	MIC (Shigella): 12.5 µg/mL (≈ 40.7 µM); MIC (Enterococcus faecalis [22]): > 100 µg/mL
CC(=O)OCC1=C(C(=O)O)N2C(=O)[C@@H](NC(=O)Cc3cccs3)[C@H]2SC1 [CEPHALOTHIN]	–	–	–	–	–	–	–	0.06 µg/mL (≈ 0.151 µM)	–	> 128 µg/mL	–	128 µg/mL (≈ 323 µM)	32 µg/mL (≈ 80.7 µM)	> 128 µg/mL	–	MIC (Klebsiella pneumoniae [14]): 0.25 µg/mL (≈ 0.631 µM); MIC (Enterobacter cloacae [7]): > 128 µg/mL; MIC (Staphylococcus aureus [15]): 0.015 µg/mL (≈ 0.0378 µM); MIC (Morganella morganii [16]): > 128 µg/mL; MIC (Enterococcus faecalis [8]): 8 µg/mL (≈ 20.2 µM); MIC (Klebsiella aerogenes [19]): 32 µg/mL (≈ 80.7 µM); MIC (Salmonella [23]): 2 µg/mL (≈ 5.04 µM)
C[C@@H](O)[C@H]1C(=O)N2C(C(=O)O)=C(SCCNC=N)C[C@H]12 [IMIPENEM ANHYDROUS]	24.5 mm	29.5 mm	26.5 mm	31 mm	27 mm	43 mm	–	–	–	–	–	–	–	–	–	zone diameter (Staphylococcus aureus [24]): 42 mm
CC1(C)S[C@@H]2[C@H](NC(=O)[C@H](N)c3ccccc3)C(=O)N2[C@H]1C(=O)O [AMPICILLIN]	–	–	–	–	–	–	–	25 µg/mL (≈ 71.5 µM)	50 µg/mL (≈ 143 µM)	> 100 µg/mL	–	–	–	–	1.56 µg/mL (≈ 4.46 µM)	MIC (Shigella sp.): 6.25 µg/mL (≈ 17.9 µM); MIC (Enterobacter cloacae [7]): > 100 µg/mL; MIC (Enterococcus faecalis [8]): 6.25 µg/mL (≈ 17.9 µM); MIC (Streptococcus pyogenes [9]): < 0.09 µg/mL
CC(O)[C@H]1C(=O)N2C(C(=O)[O-])=C(SCCNc3cccc[n+]3C)C[C@H]12 (stereo partly specified)	26 mm	27.5 mm	26 mm	17.5 mm	27 mm	37 mm	–	–	–	–	–	–	–	–	–	zone diameter (Staphylococcus aureus [2]): 42.5 mm
Cn1nnnc1SCC1=C(C(=O)[O-])N2C(=O)[C@@H](Nc3cc[n+](Cc4ccccc4)cc3)[C@H]2SC1	–	–	–	–	–	–	0.015 µg/mL (≈ 0.0303 µM)	4 µg/mL (≈ 8.07 µM)	0.25 µg/mL (≈ 0.504 µM)	0.06 µg/mL (≈ 0.121 µM)	1 µg/mL (≈ 2.02 µM)	1 µg/mL (≈ 2.02 µM)	32 µg/mL (≈ 64.6 µM)	> 128 µg/mL	< 0.004 µg/mL	MIC (Shigella): < 0.004 µg/mL; MIC (Klebsiella pneumoniae [14]): 8 µg/mL (≈ 16.1 µM); MIC (Staphylococcus aureus [15]): 0.25 µg/mL (≈ 0.504 µM); MIC (Morganella morganii [16]): 16 µg/mL (≈ 32.3 µM); MIC (Serratia marcescens [25]): 64 µg/mL (≈ 129 µM); MIC (Klebsiella aerogenes [26]): 8 µg/mL (≈ 16.1 µM); MIC (Klebsiella aerogenes [19]): 2 µg/mL (≈ 4.04 µM); MIC (Enterococcus faecalis [20]): 128 µg/mL (≈ 258 µM); MIC (Salmonella [23]): 1 µg/mL (≈ 2.02 µM)
CCOC(=O)C[n+]1ccc(N[C@@H]2C(=O)N3C(C(=O)[O-])=C(CSc4nnnn4C)CS[C@H]23)cc1	–	–	–	–	–	–	< 0.5 µg/mL	16 µg/mL (≈ 32.5 µM)	4 µg/mL (≈ 8.14 µM)	2 µg/mL (≈ 4.07 µM)	16 µg/mL (≈ 32.5 µM)	< 0.5 µg/mL	128 µg/mL (≈ 260 µM)	> 128 µg/mL	2 µg/mL (≈ 4.07 µM)	MIC (Shigella): < 0.5 µg/mL; MIC (Serratia marcescens [25]): > 128 µg/mL; MIC (Klebsiella aerogenes [26]): 32 µg/mL (≈ 65.1 µM); MIC (Morganella morganii [27]): > 128 µg/mL; MIC (Enterococcus faecalis [20]): > 128 µg/mL
CC(O)[C@H]1C(=O)N2C(C(=O)[O-])=C(SCCNc3cc[n+](Cc4ccccc4)cc3)C[C@H]12 (stereo partly specified)	25 mm	26 mm	24 mm	11.2 mm	26.5 mm	35.2 mm	–	–	–	–	–	–	–	–	–	zone diameter (Staphylococcus aureus [24]): 36 mm
CC(O)[C@H]1C(=O)N2C(C(=O)O)=C(SCCNC3=NCCC3)C[C@H]12 (stereo partly specified)	25.5 mm	28 mm	24 mm	25.5 mm	–	40 mm	–	–	–	–	–	–	–	–	–	zone diameter (Staphylococcus aureus [2]): 38 mm
CC(=O)NCCSC1=C(C(=O)O)N2C(=O)[C@H](C(C)O)[C@H]2C1 (stereo partly specified)	28 mm	30.5 mm	28 mm	10 mm	28.5 mm	37 mm	–	–	–	–	–	–	–	–	–	zone diameter (Staphylococcus aureus [24]): 39 mm
